Measurements as given in ChEMBL document CHEMBL4837217, “Design, synthesis, in vitro and in vivo biological evaluation of pyranone-piperazine analogs as potent antileishmanial agents” (Eur J Med Chem, 2021).
The source made the active and inactive calls. No cut-off for these calls is given here.

Assays:
[1] = test system: Leishmania donovani; experiment: Induction of mitochondrial membrane potential dysfunction in Leishmania donovani MHOM/IN/80/Dd8 promastigotes assessed as cells with mitochondrial depolarization at 50 uM incubated for 24 hrs by JC1 staining based flow cytometry (reference value: 3.63%); format: functional
Procedure, shortened: (§1)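 Promastigotes (1 × 10^6 cells/mL) exposed to 50 µM for 24–72 h, or to IC50 for 72 h. CCCP (50 µM final) served as depolarization positive control. Cells washed, stained with JC-1 (2 µM final) 30 min at 37 °C, 5% CO2. Red-to-green fluorescence shift measured by flow cytometry.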

[2] = test system: Splenocyte; experiment: Immunomodulatory activity in BALB/c mouse infected with Leishmania donovani amastigotes assessed as increase in IFN-gamma level in splenocytes supernatants at 50 mg/kg, ip for 5 days; format: functional, organism-based; conditions: time 5.0 day
[3] = test system: Leishmania donovani; experiment: Antileishmanial activity against log phase of Leishmania donovani MHOM/IN/80/Dd8 promastigotes assessed as reduction in cell viability by MTT assay; format: functional, organism-based; conditions: time 12-72 hrs, TDE = time-dependent effect
[4] = test system: Leishmania donovani; experiment: Induction of apoptosis in Leishmania donovani MHOM/IN/80/Dd8 promastigotes assessed as late apoptotic cells at 50 uM measured after 24 hrs by Alexa fluor488-AnnexinV/PI staining based FACSCalibur flow cytometry analysis (reference value: 0.7%); format: functional
[5] = test system: Leishmania donovani; experiment: Antileishmanial activity against amastigote stage of Leishmania donovani MHOM/IN/80/Dd8 harboring luciferase gene infected in mouse J774 cells assessed as parasite growth inhibition at 25 uM incubated for 72 hrs by Steady-Glo reagent based luciferase assay; format: functional; conditions: MHOM/IN/80/Dd8, J774
Procedure, shortened: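 J774 murine macrophages, 4 × 10⁴ cells/well in RPMI with 10% FBS for 24 h, are infected for 24 h at 37 °C, 5% CO₂ with stationary-phase luciferase-transfected L. donovani Dd8 promastigotes at a 1:8 macrophage:parasite ratio. Compounds are dissolved in DMSO. Luminescence is read after Steady-Glo is added in PBS. IC₅₀ is taken from a four-parameter Hill nonlinear regression. Miltefosine is the reference.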

[6] = test system: Splenocyte; experiment: Immunomodulatory activity in BALB/c mouse infected with Leishmania donovani amastigotes assessed as decrease in IL-10 level in splenocytes supernatants at 50 mg/kg, ip for 5 days; format: functional, organism-based; conditions: time 5.0 day
[7] = test system: Leishmania donovani; experiment: Induction of apoptosis in Leishmania donovani MHOM/IN/80/Dd8 promastigotes assessed as increase in cytochrome c release by measuring increase in cytochrome c level in cytosol at 50 uM incubated for 12 to 72 hrs by Western blot analysis; format: functional, organism-based; conditions: time 12-72 hrs
Procedure, shortened: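 Promastigotes treated with 50 µM for 12, 24, 48 and 72 h, then washed in PBS. Cell fractionation buffer applied 10 min on ice, cells homogenized, centrifuged 10,000 × g for 25 min at 4 °C. Cytosolic and mitochondrial fractions immunoblotted for cytochrome c. Loading controls were actin (cytosol) and COX-4 (mitochondria).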

[8] = test system: Leishmania donovani; experiment: Antileishmanial activity against Leishmania donovani MHOM/IN/80/Dd8 infected in BALB/c mouse assessed as reduction in intracellular amastigote burden in spleen at 50 mg/kg, ip for 5 days and measured at 1 week post-treatment by Giemsa staining based assay relative to control; format: functional; conditions: MHOM/IN/80/Dd8, ip, 288 h, time 12 day
Procedure, shortened: (§2)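 Female BALB/c mice (20–25 g), 5/group, infected iv with 2 × 10^7 stationary-phase L. donovani promastigotes. Infection confirmed at 2 wk, then 50 mg/kg ip daily for 5 consecutive days. Vehicle was 5% DMSO. Sacrificed day 7 post-treatment. Giemsa-stained liver/spleen impression smears counted as amastigotes/1000 nucleated cells, expressed as LDU (amastigotes per nucleated cell × organ weight in mg), compared with untreated infected controls.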

[9] = test system: Leishmania donovani; experiment: Induction of mitochondrial membrane potential dysfunction in Leishmania donovani MHOM/IN/80/Dd8 promastigotes assessed as cells with mitochondrial depolarization at IC50 incubated for 72 hrs by JC1 staining based flow cytometry (reference value: 6.6%); format: functional; procedure, shortened: as §1
[10] = test system: Leishmania donovani; experiment: Antileishmanial activity against Leishmania donovani MHOM/IN/80/Dd8 infected in BALB/c mouse assessed as reduction in intracellular amastigote burden in liver at 50 mg/kg, ip for 5 days and measured at 1 week post-treatment by Giemsa staining based assay relative to control; format: functional; conditions: MHOM/IN/80/Dd8, ip, 288 h, time 12 day; procedure, shortened: as §2

N#Cc1c(N2CCN(c3ccccc3O)CC2)cc(-c2ccccc2)oc1=O
Activity [1]: 32.9% | Activity [2]: inactive | Activity [3]: Tde | Activity [4]: 1.2% | inhibition at 25 µM [5]: 84.2% | Activity [6]: inactive | Activity [7]: Active | inhibition in vivo at 50 mg/kg [8]: 56.9% | Activity [9]: 22.9% | inhibition in vivo at 50 mg/kg [10]: 67.3%
